# “Also recorded” adds a separate entry of the source. Read-outs that look alike come from different tables or passages of the source.
# Experiments:
# [1] = 5–300 µg dose range; previously demonstrated, no reference given; cited from earlier work
# [2] = cited from earlier work
# [3] = Immunogenicity: antidrug antibodies; format: in vivo, human; conditions: 100 µg s.c. single dose; baseline, 7 and 28 days after treatment
# Outline: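 Open-label single subcutaneous dose of test compound (100 µg, lower abdomen, fasted) in adults with normal or impaired renal function. Antidrug antibody titers were measured at baseline, 7 and 28 days post-dose, or at early discontinuation. Cross-reactivity to GLP-1 and glucagon was also recorded. Treatment-emergent incidence is treatment-induced plus treatment-boosted ADA. Analysed in all treated participants with ADA readings.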
# [4] = format: in vivo, human; conditions: 100 µg s.c. single dose
# Outline: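 Adults aged 18–85 (BMI 17–40 kg/m2) were grouped by Cockcroft–Gault CrCl and given a single subcutaneous 100 µg dose of test compound. Fasting ran from ≥8 h before to 4 h after dosing, with no fluids 1 h before to 2 h after. Adverse events, vitals, ECG, telemetry and laboratory tests were monitored inpatient for 72 h, then outpatient at days 7±1 and 28±2. TEAEs were coded by MedDRA 21.0, counting each once at highest severity.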
# [5] = in vitro studies; cited from earlier work
# [6] = severe renally impaired and ESRD subjects; cited from earlier work
molecule,measurement,setting,value
CCCCCCCCCCCCCCCC(=O)N[C@@H](CCC(=O)NCCCC[C@H](NC(=O)[C@H](CC(=O)O)NC(=O)[C@H](CO)NC(=O)[C@@H](NC(=O)[C@H](Cc1ccccc1)NC(=O)[C@@H](NC(=O)CNC(=O)[C@H](CCC(N)=O)NC(=O)[C@H](CO)NC(=O)[C@@H](N)Cc1c[nH]cn1)[C@@H](C)O)[C@@H](C)O)C(=O)N[C@@H](CO)C(=O)N[C@@H](CCC(=O)O)C(=O)N[C@@H](Cc1ccc(O)cc1)C(=O)N[C@@H](CC(C)C)C(=O)N[C@@H](CC(=O)O)C(=O)N[C@@H](CO)C(=O)N[C@@H](CCC(=O)O)C(=O)N[C@@H](CCCNC(=N)N)C(=O)N[C@@H](C)C(=O)N[C@@H](CCCNC(=N)N)C(=O)N[C@@H](CC(=O)O)C(=O)N[C@@H](Cc1ccccc1)C(=O)N[C@H](C(=O)N[C@@H](C)C(=O)N[C@@H](Cc1c[nH]c2ccccc12)C(=O)N[C@@H](CC(C)C)C(=O)N[C@@H](CCC(=O)O)C(=O)N[C@@H](C)C(=O)NCC(=O)NCC(=O)O)C(C)C)C(=O)O [cotadutide],PK profile (dose and time dependence),[1],linear and time-independent PK profile
same,Urine albumin-to-creatinine ratio vs placebo,"[2]; 32-day treatment with cotadutide 50–300 µg, T2D and stage 3 CKD with micro- and macroalbuminuria",reduced urine albumin-to-creatinine ratio
same,Participants with a serious TEAE deemed related to cotadutide,"[2]; once-daily cotadutide titrated to 50–300 µg for 32 days, moderate renal impairment and T2D, 1 of 21 participants",4.8%
same,Antidrug antibody (ADA) results,[3],No positive antidrug antibody results; also recorded: No confirmed positive ADA results
same,Incidence of headache,[4]; 10 of 37 individuals,27.0%
same,Incidence of nausea,[4]; 12 of 37 individuals,32.4%
same,Incidence of vomiting,[4]; 13 of 37 individuals,35.1%
same,Severity of TEAEs,[4]; all groups,mostly mild to moderate in severity
same,Incidence of TEAE,"[4]; all patients, 22 of 37",59.5%
same,Incidence of TEAE,"[4]; lower moderate renal impairment group, 8 of 11 patients",72.7%
same,Incidence of nausea,[4]; normal renal function group,38%
same,Incidence of vomiting,[4]; normal renal function group,38%
same,"Incidence of nausea, range",[4]; renal impairment groups,29–38%
same,"Incidence of vomiting, range",[4]; renal impairment groups,18–50%
same,Deaths or other serious TEAEs,[4]; study period,no deaths or other serious TEAEs
same,Incidence of TEAE,"[4]; upper moderate renal impairment group, 3 of 7 patients",42.9%
exenatide: GLP-1 receptor agonist exenatide (exendin-4),Primary cleavage sites (metabolized specifically in the kidney),[5],after amino acids (AA)-21 and -22
same,Tolerability and PK in severe renal impairment and ESRD,[6],poor tolerability and significant changes in PK
